In brackets after ≈: the same amount, converted by molar mass.
Key:
[1] = Cytotoxicity against human TZM-bl cells after 4 days by XTT assay; assay type: cell-based; conditions: 96 h
Summary of the method: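 TZM-bl cells (5 × 10^5/mL) exposed to graded compound concentrations at 37 °C for 4 days. XTT (1 mg/mL) with 0.02 μM PMS added, and absorbance at 450 nm read after 4 h.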

[2] = test system: Human immunodeficiency virus 1; test: Antiviral activity against HIV-1 NL4-3 infected in human TZM-bl cells assessed as inhibition of viral replication after 2 days by luciferase reporter gene based luminescence assay; assay type: functional, organism-based; conditions: Human immunodeficiency virus 1, NL4-3, TZM-bl, 48 h
Summary of the method: (§1)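 Single-round infection of TZM-bl cells with 200 TCID50 virus (NL4-3 for wild type) in the presence of graded compound concentrations. Luciferase luminescence was read two days after infection. Run at least in triplicate; mean ± SD reported.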

[3] = Selectivity index, ratio of CC50 for human TZM-bl cells to EC50 for HIV-1NL4-3; assay type: toxicity, cell-based; conditions: read-out: Ratio CC50/EC50
[4] = Aqueous solubility of the compound at pH 7.4 after 4 hrs; assay type: physicochemical; conditions: buffer, pH 7.4, 4 h
Liver microsomes [5] = test: Intrinsic clearance in human liver microsomes at 1 uM; assay type: ADME, Microsome
Summary of the method: (§2)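 Compound at 1 μM final in 0.1 M potassium phosphate pH 7.4 with 0.1 mg/mL human liver microsomes and 5 mM MgCl2, 37 °C. Started with NADPH (1.0 mM final) and quenched with ice-cold ACN at 0, 5, 15, 30, 60 min; duplicate.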

Liver microsomes [6] = test: Half life in human liver microsomes at 1 uM; assay type: ADME, Microsome; summary of the method: as §2
[7] = test system: Human immunodeficiency virus 1; test: Ratio of EC50 for multidrug-resistant HIV-1 RTMDR to EC50 for wild type HIV-1 NL4-3; assay type: functional
[8] = Aqueous solubility of the compound at pH 2.0 after 4 hrs; assay type: physicochemical; conditions: for solubility at 4 h: aqueous, pH 2; for solubility: buffer, pH 2, 4 h
[9] = test system: Human immunodeficiency virus 1; test: Antiviral activity against HIV-1 harboring reverse transcriptase K101E mutant infected in human TZM-bl cells assessed as inhibition of viral replication after 2 days by luciferase reporter gene based luminescence assay; assay type: functional, organism-based; conditions: Human immunodeficiency virus 1, TZM-bl, 48 h
Summary of the method: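 Single-round infection of TZM-bl cells with 200 TCID50 virus (NL4-3 for wild type) in the presence of graded compound concentrations. Luciferase luminescence was read two days after infection. […] Run at least in triplicate; mean ± SD reported.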

[10] = test system: Human immunodeficiency virus 1; test: Ratio of EC50 for HIV-1 harboring reverse transcriptase E138K mutant to EC50 for wild type HIV-1 NL4-3; assay type: functional
[11] = test system: Human immunodeficiency virus 1; test: Antiviral activity against multidrug-resistant HIV-1 RTMDR infected in human TZM-bl cells assessed as inhibition of viral replication after 2 days by luciferase reporter gene based luminescence assay; assay type: functional, organism-based; conditions: Human immunodeficiency virus 1, RTMDR, 48 h; summary of the method: as §1
[12] = test system: Human immunodeficiency virus 1; test: Antiviral activity against HIV-1 harboring reverse transcriptase E138K mutant infected in human TZM-bl cells assessed as inhibition of viral replication after 2 days by luciferase reporter gene based luminescence assay; assay type: functional, organism-based; conditions: Human immunodeficiency virus 1, TZM-bl, 48 h; summary of the method: as §1
[13] = test system: Human immunodeficiency virus 1; test: Ratio of EC50 for HIV-1 harboring reverse transcriptase K101E mutant to EC50 for wild type HIV-1 NL4-3; assay type: functional
Caco-2 = test: Apparent permeability of the compound in human Caco2 cells; assay type: ADME, cell-based

Compound	CC50 [1] [nM]	EC50 [2] [nM]	selectivity ratio [3]	solubility [4] [µg/mL]	intrinsic clearance (CLint) (Liver microsomes [5]) [µL/min/mg]	t1/2 (Liver microsomes [6]) [min]	solubility [8] [µg/mL]	other results
Cc1cc(CCC#N)cc(C)c1Oc1cc(Nc2ccc(C#N)cc2)c(N)cc1C(=O)O	14300	96	149	–	–	–	–	–
Cc1cc(CCC#N)cc(C)c1Oc1cc(Nc2ccc(C#N)cc2)c(N)cc1N	> 25000	7.3	> 3420	–	–	–	–	–
Cc1cc(/C=C/C#N)cc(C)c1Oc1cc(Nc2ccc(C#N)cc2)c(N)cc1S(N)(=O)=O	> 21800	93.7	> 233	–	–	–	–	–
Cc1cc(CCC#N)cc(C)c1Oc1cc(Nc2ccc(C#N)cc2)c(N)cc1C(F)(F)F	> 7100	1.13	–	0.24 (≈ 0.533 µM)	120	55.7	–	–
Cc1cc(/C=C/C#N)cc(C)c1Oc1cc(Nc2ccc(C#N)cc2)c(N)cc1CO	–	–	30800	–	–	–	–	Ratio EC50 [7]: 0.7; solubility at 4 h [8]: 20.9 µg/mL (≈ 50.9 µM); EC50 [9]: 3.4 nM; Ratio EC50 [10]: 7.4; EC50 [11]: 0.4 nM; EC50 [12]: 3.9 nM; Ratio EC50 [13]: 6.4
COC(=O)c1cc(N)c(Nc2ccc(C#N)cc2)cc1Oc1c(C)cc(CCC#N)cc1C	> 22700	4.32	> 5260	1.21 (≈ 2.75 µM)	40	186	21.8 (≈ 49.5 µM)	Ratio EC50 [7]: 0.9; EC50 [9]: 14 nM; Ratio EC50 [10]: 1.7; EC50 [11]: 4.1 nM; EC50 [12]: 7.5 nM; Ratio EC50 [13]: 3.2
Cc1cc(/C=C/C#N)cc(C)c1Oc1cc(Nc2ccc(C#N)cc2)c(N)cc1C(F)(F)F	15000	9.38	1600	0.24 (≈ 0.535 µM)	150	45	0.42 (≈ 0.937 µM)	–
Cc1cc(/C=C/C#N)cc(C)c1Oc1cc(Nc2ccc(C#N)cc2)c(N)cc1[N+](=O)[O-]	> 24400	0.63	–	0.29 (≈ 0.682 µM)	–	47.8	0.29 (≈ 0.682 µM)	Papp (Caco-2): < 2 ×10⁻⁶ cm/s
Cc1cc(N)cc(C)c1Oc1cc(Nc2ccc(C#N)cc2)c(N)cc1C(F)(F)F	15800	13.8	1140	–	–	–	–	–
COC(=O)c1cc(N)c(Nc2ccc(C#N)cc2)cc1Oc1c(C)cc(/C=C/C#N)cc1C	> 22800	–	> 8320	–	20	283	–	–
CC(=O)CCc1cc(C)c(Oc2cc(Nc3ccc(C#N)cc3)c(N)cc2C(F)(F)F)c(C)c1	11100	6.85	1620	0.16 (≈ 0.342 µM)	–	–	0.28 (≈ 0.599 µM)	–
Cc1cc(CCC#N)cc(C)c1Oc1cc(Nc2ccc(C#N)cc2)c(N)cc1C(=O)NN	> 22700	19.1	> 1190	–	–	–	–	–
CC(=O)/C=C/c1cc(C)c(Oc2cc(Nc3ccc(C#N)cc3)c(N)cc2C(F)(F)F)c(C)c1	> 8600	10.9	> 789	–	–	–	–	–
CNC(=O)c1cc(N)c(Nc2ccc(C#N)cc2)cc1Oc1c(C)cc(CCC#N)cc1C	> 9100	2.73	> 3330	8.28 (≈ 18.8 µM)	120	55.7	44.7 (≈ 102 µM)	Ratio EC50 [7]: 2.9; EC50 [9]: 14 nM; Ratio EC50 [10]: 3.7; EC50 [11]: 8 nM; EC50 [12]: 10 nM; Ratio EC50 [13]: 5.1
Cc1cc(/C=C/C#N)cc(C)c1Oc1cc(Nc2ccc(C#N)cc2)c(N)cc1C(N)=O	> 23600	–	> 27100	–	–	–	–	Ratio EC50 [7]: 2.1; solubility at 4 h [8]: 2.09 µg/mL (≈ 4.94 µM); EC50 [9]: 8.3 nM; Ratio EC50 [10]: 10.3; EC50 [11]: 1.8 nM; EC50 [12]: 9 nM; Ratio EC50 [13]: 9.5
Cc1cc(CCC#N)cc(C)c1Oc1cc(Nc2ccc(C#N)cc2)c(N)cc1CO	> 23800	0.39	> 61000	18.8 (≈ 45.6 µM)	330	20.9	89.8 (≈ 218 µM)	Ratio EC50 [7]: 4.6; EC50 [9]: 3.4 nM; Ratio EC50 [10]: 7.4; EC50 [11]: 1.8 nM; EC50 [12]: 2.9 nM; Ratio EC50 [13]: 8.7
Cc1cc(C#N)cc(C)c1Oc1cc(Nc2ccc(C#N)cc2)c(N)cc1C(F)(F)F	13300	3.79	3510	0.26 (≈ 0.616 µM)	–	–	0.96 (≈ 2.27 µM)	–
CNC(=O)c1cc2ncn(-c3ccc(C#N)cc3)c2cc1Oc1c(C)cc(/C=C/C#N)cc1C	> 890000	> 220	–	–	–	–	–	–
CNC(=O)c1cc2ncn(-c3ccc(C#N)cc3)c2cc1Oc1c(C)cc(CCC#N)cc1C	> 890000	> 220	–	–	–	–	–	–
CNC(=O)c1cc(N)c(Nc2ccc(C#N)cc2)cc1Oc1c(C)cc(/C=C/C#N)cc1C	> 9200	–	> 1610	–	150	44.8	–	–
Cc1cc(C#N)cc(C)c1Oc1nc(Nc2ccc(C#N)cc2)nc(N)c1Br [ETRAVIRINE]	–	1.51	–	–	–	–	–	–
Cc1cc(/C=C/C#N)cc(C)c1Oc1cc(Nc2ccc(C#N)cc2)c(N)cc1C(=O)O	–	–	65	–	–	–	–	–
Cc1cc(CO)cc(C)c1Oc1cc(Nc2ccc(C#N)cc2)c(N)cc1CO	15900	10	1590	–	–	–	–	–
Cc1cc(CCC#N)cc(C)c1Oc1cc(Nc2ccc(C#N)cc2)c(N)cc1C(N)=O	> 9400	1.39	> 6760	0.06 (≈ 0.141 µM)	160	42	9.11 (≈ 21.4 µM)	–
Cc1cc(CCC#N)cc(C)c1Oc1cc(Nc2ccc(C#N)cc2)c(N)cc1S(N)(=O)=O	11100	380	29.2	–	–	–	–	–

From ChEMBL document CHEMBL2163272, “Design, synthesis, and preclinical evaluations of novel 4-substituted 1,5-diarylanilines as potent HIV-1 non-nucleoside reverse transcriptase inhibitor (NNRTI) drug candidates” (J Med Chem, 2012)
